Data published in paper PMC9305226 (Clinical Pharmacology in Drug Development, 2022).

Tests used:
Format in all cases: in vivo, human
[1] = Plasma insulin lispro pharmacokinetics after a single subcutaneous dose; conditions: for median tmax: healthy Japanese men, single s.c. 0.3 U/kg, plasma, n = 36
How it was run: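 Venous blood drawn into K-EDTA tubes predose, then every 15–60 min over the 10 h clamp. Samples centrifuged within 20 min; plasma held at –60 to –80°C. Analysis by LC-MS/MS specific for lispro over endogenous insulin: protein precipitation plus solid-phase extraction, bovine insulin internal standard, C18 gradient at 40°C. Calibration was 1/x2-weighted linear over 100–8000 pg/mL. Noncompartmental parameters; log-values by mixed model, ratios back-transformed.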

[2] = test system: healthy Japanese male subjects; test: Safety and tolerability of single doses; conditions: single s.c. 0.3 U/kg, healthy Japanese men; all TEAEs mild or moderate
[3] = test system: healthy Japanese male subjects; test: 10-hour euglycemic clamp; conditions: ratio of geometric means, linear mixed effects model, n = 36, 95%CI
How it was run: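 Randomized double-blind 2-period crossover, single s.c. 0.3 U/kg per period, 7–18 day washout. After ≥10 h overnight fast, baseline BG was the mean of readings at –30, –20, –10 and –1 min (clamp skipped if <70 mg/dL). BG measured every 1 min; 10% glucose infusion auto-adjusted to hold BG 5 mg/dL below baseline for 10 h. Body-weight-standardized GIR smoothed (LOESS, tension 0.06). Log-parameters analysed by mixed model (period, sequence, treatment fixed; subject random), back-transformed.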

[4] = ratio of geometric means, linear mixed effects model, n = 36, 90%CI

Substance	median tmax [1] [h]	Tolerability of single doses [2]	AUCinf, Mean Ratio SAR‐Lis/Ly‐Lis‐Jp, point estimate (90%CI) [1, 4]	AUClast, Mean Ratio SAR‐Lis/Ly‐Lis‐Jp, point estimate (90%CI) [1, 4]	Cmax, Mean Ratio SAR‐Lis/Ly‐Lis‐Jp, point estimate (90%CI) [1, 4]	t1/2z, Mean Ratio SAR‐Lis/Ly‐Lis‐Jp, point estimate (90%CI) [1, 4]	GIRmax, Mean Ratio SAR‐Lis/Ly‐Lis‐Jp, point estimate (95%CI) [3]	GIR‐AUC0‐10h, Mean Ratio SAR‐Lis/Ly‐Lis‐Jp, point estimate (95%CI) [3]
insulin lispro [Ly‐Lis‐Jp, reference compound]	1	well tolerated	–	–	–	–	–	–
insulin lispro [SAR‐Lis]	1	well tolerated	1.00 (0.97‐1.02)	1.00 (0.97‐1.02)	0.99 (0.93‐1.05)	1.03 (0.96‐1.11)	1.07 (1.00‐1.15)	1.07 (0.99‐1.15)
